Data on three molecules can be found in paper PMC6333999 (Cancer Research and Treatment : Official Journal of Korean …, 2018).

Assay [1] concerns p38α. Conditions: background statement, no reference given; cited from earlier work.
The subject of assay [2] is p38α. The assay is described as follows: Percentage inhibition assay by ELISA. Type of assay: biochemical. Conditions: ATF-2 substrate, same experiment as p38δ. In a few lines:
(§1)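 Added to ATF-2-coated plates, 1 h at 37°C. Anti-phospho-ATF-2 1:400, then AP anti-rabbit IgG 1:4,000, each 1 h at 37°C. pNPP (pH 8.1) 90 min, NaOH stop, A405. Enzyme without peptide taken as 100% activity for % inhibition.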

In assay [3] the test system is p38α. In words: SPR binding of peptide with p38α. The note with it: BIAcore 3000, p38α on Ni-NTA chip, peptide in HBS-EP buffer. An outline of the steps:
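Pure p38α protein captured on an Ni-NTA chip. Test peptide in HBS-EP buffer injected at 0.23, 0.46 and 0.77 mM. Sensorgrams recorded, and association (KA) and dissociation (KD) constants fitted from them.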
Background: SPR reads the build-up and loss of mass on a sensor chip optically.

The next assay deals with p38δ. In words: Percentage inhibition assay by ELISA. It is filed as biochemical. In a few lines:
as §1

The target of assay [4] is T1, recombinant GST-tag p38δ protein (UniProt O15264).
T1 sequence: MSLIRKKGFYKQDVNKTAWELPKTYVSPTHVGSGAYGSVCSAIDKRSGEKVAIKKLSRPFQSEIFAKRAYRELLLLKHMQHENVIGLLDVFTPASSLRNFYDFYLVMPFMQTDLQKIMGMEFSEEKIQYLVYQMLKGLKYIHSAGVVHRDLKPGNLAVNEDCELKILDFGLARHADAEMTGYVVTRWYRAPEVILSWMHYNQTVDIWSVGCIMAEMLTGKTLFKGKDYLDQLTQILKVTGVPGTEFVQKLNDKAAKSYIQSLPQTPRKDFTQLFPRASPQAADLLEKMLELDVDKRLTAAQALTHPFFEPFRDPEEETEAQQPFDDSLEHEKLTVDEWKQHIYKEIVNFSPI
In words: SPR.

In the case of `C[S+]([O-])c1ccc(-c2nc(-c3ccncc3)c(-c3ccc(F)cc3)[nH]2)cc1` (stereo not drawn) [SB203580], the “specificity for p38α” value in the assay on p38α [1] is reported as “very specific p38α inhibitor”.
As to WFYH, the “inhibition of p38α” value in the assay on p38α [2] is recorded as “no inhibition”. Moreover, in the assay with p38α [3], the “binding to p38α” value is reported as “no binding was observed”. The “percentage inhibition of p38δ” value in the assay on p38δ (75 μM peptide, ELISA, ATF-2 substrate, 100 μM ATP, pH 7.5, 37°C, 1 hour, 405 nm) was 77%. Further, in the assay with p38δ (kinetic assays, pure p38δ protein incubated with peptide), the “phosphorylation of ATF-2 by p38δ” value is “reduction in phosphorylation of ATF-2”.
A word on the Kd: it is the concentration at which binding is half-saturated. For WFYH [WFYH tetrapeptide], the Kd in assay [4] amounted to 0.704 nM.
